Runt-SMMHC FRET = inhibitors of human RUNX1 Runt domain binding to CBFb-SMMHC; Q01196+Q13951; Cerulean-Runt/Venus-CBFb-SMMHC FRET ratio 530/480, 1 h; inhibition, % at 20 µM; 220,000 compounds, 0.74% hits;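 active = mean inhibition across duplicate retests at 20 µM reaching about 50%, limit read from the data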;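 also: inhibitors lower the FRET ratio by blocking Runt binding to CBFb-SMMHC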
Runt-CBFb FRET = blocks binding of human RUNX1 Runt domain to CBFb; Q01196+Q13951; Cerulean-Runt/Venus-CBFb FRET ratio 530/480, 1 h; 220,000 compounds, 0.46% hits; inhibition, % at 20 µM;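 active = inhibition over about 50% at 20 µM in the single-dose screen, limit read from the data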
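test system = Cerulean-tagged RUNX1 Runt domain (FRET donor) fusion protein | reagent = Venus-CBFb binding partner, 100 nM | incubation = protein complex preformed 1 h, compound exposure 1 h, room temperature, dark | detection = FRET fluorescence | read-out basis = loss of energy transfer signal | controls = 5 µM unlabeled CBFb as full-inhibition high control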
Hck Nef HTS = blocks Nef-activated human Hck kinase; AID 463187; 220,000 compounds, 0.68% hits; Recombinant Hck-YEEI plus Nef, Z-Lyte FRET kinase assay; P08631; inhibition, % at 20 µM;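 active = Hck-Nef kinase inhibition above about 50%, limit read from the data; inactive = inhibition below that limit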
Target sequence (P08631 whole entry, looked up): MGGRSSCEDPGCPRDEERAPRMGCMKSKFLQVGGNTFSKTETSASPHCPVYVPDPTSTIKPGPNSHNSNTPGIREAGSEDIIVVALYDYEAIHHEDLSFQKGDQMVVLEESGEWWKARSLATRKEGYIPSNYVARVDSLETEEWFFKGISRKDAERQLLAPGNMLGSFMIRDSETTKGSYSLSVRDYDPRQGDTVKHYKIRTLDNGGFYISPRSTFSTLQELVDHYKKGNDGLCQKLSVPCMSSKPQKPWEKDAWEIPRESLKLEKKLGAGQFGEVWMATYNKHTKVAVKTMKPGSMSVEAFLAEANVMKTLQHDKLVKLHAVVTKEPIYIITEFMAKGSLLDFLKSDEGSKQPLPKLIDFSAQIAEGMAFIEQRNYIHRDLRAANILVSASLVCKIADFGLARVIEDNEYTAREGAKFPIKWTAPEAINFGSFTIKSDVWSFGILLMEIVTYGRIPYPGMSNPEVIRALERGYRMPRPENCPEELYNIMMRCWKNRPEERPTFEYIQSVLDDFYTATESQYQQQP
RanGTP-Impb inh = disruptors of Ran-importin-beta complex formation – biochemical, FRET, CFP-Ran, YFP-importin-beta, homogeneous, primary screen | cell-free CFP-Ran/YFP-importin-beta FRET ratio | inhibition, % (concentration not given with the values) | 300,000 compounds, 1.1% hits | AID 2216;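 active = more than half of the replicate wells show a fall in the fluorescence ratio signal beyond about 16%, limit read from the data, passing the limit was not always enough; inconclusive = exactly half of the replicate wells pass the set limit; inactive = fewer than half of replicates pass the limit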
YIC counter = counter-screen for RanGTP-importin-beta inhibitors: YIC FRET probe; shares compounds with RanGTP-Impb inh; Purified YIC probe, intramolecular FRET ratio YFP/CFP; IC50, µM; 1,000 compounds, 40% hits;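 active = fitted half-maximal inhibitory concentration no more than tenfold above the top dose tested; inconclusive = flat fit with 30 to 70% activity, or poor fit; inactive = half-maximal concentration beyond tenfold above the top dose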
Of the large screens only hits and unclear results are named; the others gave an inactive call (follow-up assays come after a bar, where shown). Sampled rows, rich in hits. Any-hit rate of the full collection: about 1.8%.

CCN(CC)CCCNC(=S)N(Cc1cccs1)Cc1cc2cc3c(cc2[nH]c1=O)OCCO3	RanGTP-Impb inh 22 | YIC counter inactive
COc1ccc(NC(=O)NNC(=O)C(C)Oc2ccc3ccccc3c2)cc1OC (stereo unspecified)	none (no result: Runt-SMMHC FRET, Runt-CBFb FRET, Hck Nef HTS)
Cc1cc(Nc2ccccc2)nc2cc(O)ccc12	Runt-SMMHC FRET 63.8, RanGTP-Impb inh 18.5 | YIC counter 49.2
CS(=O)(=O)c1nsc2nc(=O)c(/C=C3\C=Nc4ccccc43)c(N)n12	Runt-SMMHC FRET 73.0, RanGTP-Impb inh 25.0 | YIC counter 20.1
COc1ccc(Cl)cc1S(=O)(=O)Nc1noc2ccccc12	RanGTP-Impb inh 15.7 (no result: Runt-SMMHC FRET, Runt-CBFb FRET, Hck Nef HTS) | YIC counter inactive
C/C(=N/NC(=O)c1ccccc1)c1ccc(NC(=O)C(F)(F)F)cc1	RanGTP-Impb inh 31
Cc1c(C)c2cc(Cl)c(O)c(CN(C)C)c2oc1=O	Runt-SMMHC FRET 81.4, Runt-CBFb FRET 92.5, Hck Nef HTS 87.4, RanGTP-Impb inh 33.3 | YIC counter 29.1
CN1CCN(C(=O)C2=C[C@H](c3csc4ccccc34)C[C@H](OCCCCO)O2)CC1	none
COc1ccccc1N1CCN(C(=O)/C=C/c2ccc(C)cc2)CC1	RanGTP-Impb inh 19.6 | YIC counter inactive
C=C(C)CSc1nnc(-c2ccc(OC)cc2)n1N	none
Cc1cccc(-c2cc3nc(C)cc(NCCCN(C)C)n3n2)c1	none
Cc1csc(NC(=O)CSc2nnc(NC(=O)COc3ccc(Cl)cc3)s2)n1	none
COc1ccc(-n2nc(C(=O)Nc3ccc4c(c3)OCO4)c3c4ccccc4n(C)c3c2=O)cc1	none
CC(NC(=O)/C(C#N)=C/c1ccc(N2CCOCC2)cc1)c1ccccc1 (stereo unspecified)	RanGTP-Impb inh 31.4 (no result: Runt-SMMHC FRET, Runt-CBFb FRET, Hck Nef HTS) | YIC counter 10.8
CC(C)(C)OC(=O)[C@H]1[C@H](c2ccc([N+](=O)[O-])cc2)C2(C(=O)c3ccccc3C2=O)C2c3ccccc3C=NN21 (stereo partly specified)	none
CC(C)N=c1scc(-c2ccco2)n1/N=C/c1ccc(O)c(O)c1	none (no result: RanGTP-Impb inh)
CNc1cc(F)nc(F)n1	RanGTP-Impb inh 27 | YIC counter 22
Cc1cccc(C)c1OCC(=O)OC/C(O)=C(\C#N)c1nc2ccccc2[nH]1	RanGTP-Impb inh 26.0 | YIC counter inactive
CC1=Nc2ccccc2/C1=C/c1sc(=O)n(CC(=O)N2CCCC2)c1O	none
CCn1c(=O)cc(N2CCOCC2)[nH]c1=O	RanGTP-Impb inh 24 | YIC counter inactive
Cc1cc(C)nc(SCC(=O)c2ccc(F)cc2)n1	none (no result: Runt-SMMHC FRET, Runt-CBFb FRET, Hck Nef HTS)
CCCCOc1cccc(C2/C(=C(/O)c3ccc4c(c3)CC(C)O4)C(=O)C(=O)N2CCN2CCOCC2)c1 (stereo unspecified)	none (no result: Runt-SMMHC FRET, Runt-CBFb FRET, Hck Nef HTS)
CCN1CCc2nc(NC(=O)Cc3ccc4c(c3)OCCO4)sc2C1	none (no result: RanGTP-Impb inh)
CCCCn1c(=O)cc(N2CCOCC2)[nH]c1=O	none
CC(=O)c1ccc(-c2cccs2)s1	Runt-SMMHC FRET 142.6, Runt-CBFb FRET 78.4, RanGTP-Impb inh 18.6 | YIC counter 28.9
N#Cc1c2ncn(CC(=O)c3ccc(Br)cc3)c(=O)c2c2n1CCC2	RanGTP-Impb inh 16 | YIC counter inactive
CCc1cc(=O)oc2c(CN3CCN(C)CC3)c(O)c(Cl)cc12	Runt-SMMHC FRET 90.6, Runt-CBFb FRET 99.5, Hck Nef HTS 163.1, RanGTP-Impb inh 31.9 | YIC counter 33.1
Cc1ccc(S(=O)(=O)/C(C#N)=C/c2c(N3CCC(C(N)=O)CC3)nc3c(C)cccn3c2=O)cc1	none
Cc1ccccc1-n1c(=O)cc(N2CCC3(CC2)OCCO3)[nH]c1=O	RanGTP-Impb inh 33 | YIC counter inactive
CC1=Nc2ccccc2/C1=C\c1sc(Nc2ccc(C)cc2)nc1O	RanGTP-Impb inh 21 | YIC counter inactive
O=[N+]([O-])c1cc(C(F)(F)F)ccc1NCC1CCCO1 (stereo unspecified)	none (no result: Runt-SMMHC FRET, Runt-CBFb FRET, Hck Nef HTS)
N#Cc1cc(NCC2CCCO2)c([N+](=O)[O-])cc1C#N (stereo unspecified)	RanGTP-Impb inh 23 | YIC counter inactive
S=c1[nH]c2ccc3ccccc3c2[nH]1	RanGTP-Impb inh 17.1 | YIC counter inactive
Cc1cccc(NC(NC(=O)c2ccccc2[N+](=O)[O-])C(Cl)(Cl)Cl)c1 (stereo unspecified)	none
CCOC(=O)/C=C1\SCC(=O)N1CC(=O)c1ccc[nH]1	RanGTP-Impb inh 21.1 (no result: Runt-CBFb FRET) | YIC counter inactive
CCOc1cc(-n2cnnn2)c(OCC)cc1NC(=O)c1cc2ccc(N(CC)CC)cc2oc1=O	none (no result: Runt-SMMHC FRET, Runt-CBFb FRET, RanGTP-Impb inh)
Cc1cc(Oc2ccc(=O)[nH]n2)nc(Cl)n1	none
COc1ccccc1NC(=O)c1cc2ccccc2nc1C	RanGTP-Impb inh 23 | YIC counter inactive
N#Cc1c(C(F)(F)F)cc(-c2ccc(F)cc2)[nH]c1=O	none
Nc1cc(C(=O)OCC(=O)NCCCc2ccccc2)ccc1Cl	none (no result: Runt-SMMHC FRET, Runt-CBFb FRET, Hck Nef HTS)
COc1ccc(CCNC(=O)c2c(Cl)ccc(Cl)c2OC)cc1OC	none (no result: Runt-SMMHC FRET, Runt-CBFb FRET, Hck Nef HTS)
C/C(=N\NC(=S)NCc1ccccc1)c1cccc(Br)c1	RanGTP-Impb inh 46 | YIC counter inactive
COc1ccc(C(=O)/C=C(\C)NCc2ccc3c(c2)OCO3)cc1	RanGTP-Impb inh 24 | YIC counter inactive
CC1(C)CC(=O)C=C(NNC(=O)C2CCCCC2)C1	RanGTP-Impb inh 19 | YIC counter inactive
COc1cccc(NC(=O)COc2coc(CN3CCc4ccccc4C3)cc2=O)c1	none (no result: Runt-SMMHC FRET, Runt-CBFb FRET, Hck Nef HTS)
COc1ccc(N2C(=O)CC(C#N)=C2N)cc1	RanGTP-Impb inh 17.8 | YIC counter inactive
S=c1[nH]c2cc3ccccc3cc2[nH]1	none
COc1ccccc1C(=O)c1cc2ccc(O)cc2oc1=O	Runt-SMMHC FRET 127, Runt-CBFb FRET 114, RanGTP-Impb inh 55 | YIC counter 7.1
CCN1C(=O)C2(C(C#N)=C(N)Oc3n[nH]c(C(C)C)c32)c2ccccc21 (stereo unspecified)	RanGTP-Impb inh 25.6 | YIC counter inactive
COc1cc(/C=C2\SC(=O)N(Cc3ccc(F)cc3)C2=O)cc([N+](=O)[O-])c1O	none
CC(C)c1nnc(NC(=O)CCC(=O)NC2CCCc3ccccc32)s1 (stereo unspecified)	RanGTP-Impb inh inconclusive
CCOC(=O)c1ccc(NC(=O)CSc2nc(C)nc3c2c(=O)n(C)c(=O)n3C)cc1	RanGTP-Impb inh 19 | YIC counter inactive
CC(=O)N1N=C(c2cccs2)CC1c1cccs1 (stereo unspecified)	none
COCCCNC(=O)/C(C#N)=C/c1c(N2CCN(c3ccccc3)CC2)nc2ccccn2c1=O	RanGTP-Impb inh 26 (no result: Runt-SMMHC FRET, Runt-CBFb FRET, Hck Nef HTS) | YIC counter 29
O=C(COC(=O)c1ccc2ccccc2c1)NCCCc1ccccc1	RanGTP-Impb inh 16.6 | YIC counter inactive
COc1cc(NC(=O)c2n[nH]c(=O)c3ccccc23)cc(OC)c1	none
CCOC(=O)CSc1nc2sc3c(c2c(=O)n1-c1ccccc1)CCN(C(C)C)C3	none (no result: Runt-SMMHC FRET, Runt-CBFb FRET, Hck Nef HTS)
COC(=O)c1ccc(NC(=S)NNC(=O)c2ccccc2)cc1	none
CN(c1ccccc1)S(=O)(=O)c1cccc(NS(=O)(=O)c2ccc(/C=C/C(=O)O)cc2)c1	none

Source: PubChem
